Test results from ChEMBL document CHEMBL1148329, “Synthesis and structure-activity studies on N-[5-(1H-imidazol-4-yl)-5,6,7,8-tetrahydro-1-naphthalenyl]methanesulfonamide, an imidazole-containing alpha(1A)-adrenoceptor agonist” (J Med Chem, 2004).
Activity calls are given as the source filed them. The calls are words filed in the database; no cut-off is given here.

Key:
[1] = target: T1, Alpha-1A adrenergic receptor (Oryctolagus cuniculus) (UniProt O02824); experiment: Efficacy relative to phenylephrine (PE) to constrict tissue containing the alpha-1A adrenergic receptor in rabbit urethra; assay type: functional, tissue-based
T1 sequence (whole entry): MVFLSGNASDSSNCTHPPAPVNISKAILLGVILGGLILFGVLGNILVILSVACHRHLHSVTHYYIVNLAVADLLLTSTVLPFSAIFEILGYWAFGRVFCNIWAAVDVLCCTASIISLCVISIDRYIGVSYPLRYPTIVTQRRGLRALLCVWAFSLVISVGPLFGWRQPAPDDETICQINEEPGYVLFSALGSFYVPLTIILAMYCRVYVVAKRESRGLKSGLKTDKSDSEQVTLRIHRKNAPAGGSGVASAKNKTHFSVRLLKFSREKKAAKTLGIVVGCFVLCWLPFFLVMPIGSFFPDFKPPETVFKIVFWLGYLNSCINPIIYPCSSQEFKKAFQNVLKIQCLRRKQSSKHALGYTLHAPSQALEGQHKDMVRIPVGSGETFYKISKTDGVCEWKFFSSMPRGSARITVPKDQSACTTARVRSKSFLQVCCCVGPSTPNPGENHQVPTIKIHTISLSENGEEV
How it was run: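 α1-agonist dose–response curves in isolated tissue: rabbit urethra (α1A), rat spleen (α1B), rat aorta (α1D). Agonist potency and efficacy read from the concentration–response curves.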

Canis familiaris [2] = experiment: Uroselectivity was determined by measuring effective dose required for 20 mmHg increase of mean arterial pressure (MAP) in vivo in dog; IA = Inactive; assay type: functional, organism-based; details: Canis lupus familiaris; Artery
How it was run: (§1)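 Dog model recording intraurethral pressure (IUP) and mean arterial pressure (MAP) simultaneously. Increasing iv doses given, maximal effect of each dose taken. Doses giving a 5 mmHg rise in IUP (ED Δ5) or 20 mmHg rise in MAP (ED Δ20) were calculated, in nmol/kg ± SEM, n ≥ 4 (2 or 3 where footnoted).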

Canis familiaris [3] = experiment: Uroselectivity was determined by measuring effective dose required for 5 mmHg increase of intraurethral pressure (IUP) in vivo in dog; IA = Inactive; assay type: functional, organism-based; details: Canis lupus familiaris; how it was run: as §1
[4] = target: T2, Alpha-1D adrenergic receptor (Rattus norvegicus, UniProt P23944); experiment: In vitro binding affinity towards alpha-1D adrenergic receptor of rat clone in radioligand binding assay
T2 sequence (P23944 whole entry): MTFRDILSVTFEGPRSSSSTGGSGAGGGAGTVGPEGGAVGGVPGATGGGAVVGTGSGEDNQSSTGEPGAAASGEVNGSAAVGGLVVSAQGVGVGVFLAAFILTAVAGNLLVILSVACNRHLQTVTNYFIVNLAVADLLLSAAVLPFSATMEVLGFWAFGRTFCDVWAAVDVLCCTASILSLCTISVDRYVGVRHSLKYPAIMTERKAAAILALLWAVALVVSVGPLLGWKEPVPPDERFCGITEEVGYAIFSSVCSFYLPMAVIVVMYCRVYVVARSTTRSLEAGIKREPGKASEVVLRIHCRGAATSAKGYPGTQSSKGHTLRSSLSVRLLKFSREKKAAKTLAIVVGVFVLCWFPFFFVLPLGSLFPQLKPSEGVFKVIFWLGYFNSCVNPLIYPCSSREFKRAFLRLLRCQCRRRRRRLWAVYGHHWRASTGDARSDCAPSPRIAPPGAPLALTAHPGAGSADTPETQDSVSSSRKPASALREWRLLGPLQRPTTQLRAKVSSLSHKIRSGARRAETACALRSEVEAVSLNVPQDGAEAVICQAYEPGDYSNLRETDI
How it was run: (§2)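 Radioligand binding at α1 subtypes: α1A from rat submaxillary gland, α1B hamster clone, α1D rat clone. Run essentially per an earlier method.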

[5] = target: T3, Alpha-1B adrenergic receptor (Mesocricetus auratus, UniProt P18841); experiment: In vitro binding affinity towards alpha-1B adrenergic receptor of hamster clone in radioligand binding assay; assay type: single protein; how it was run: as §2
T3 sequence (P18841 whole entry): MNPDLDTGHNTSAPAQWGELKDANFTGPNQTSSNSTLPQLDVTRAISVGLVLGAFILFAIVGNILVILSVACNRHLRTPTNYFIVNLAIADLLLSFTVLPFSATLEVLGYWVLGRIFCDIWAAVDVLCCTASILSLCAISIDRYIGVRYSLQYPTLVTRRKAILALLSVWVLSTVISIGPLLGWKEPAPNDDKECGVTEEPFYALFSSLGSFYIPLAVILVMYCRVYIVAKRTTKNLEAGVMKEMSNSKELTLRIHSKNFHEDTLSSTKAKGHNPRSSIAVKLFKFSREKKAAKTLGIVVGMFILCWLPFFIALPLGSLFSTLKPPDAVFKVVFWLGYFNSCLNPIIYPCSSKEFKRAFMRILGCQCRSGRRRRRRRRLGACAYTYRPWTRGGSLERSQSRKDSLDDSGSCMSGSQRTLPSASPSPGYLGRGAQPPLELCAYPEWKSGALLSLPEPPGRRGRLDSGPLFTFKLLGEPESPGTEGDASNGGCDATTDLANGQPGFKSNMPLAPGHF

[6] = target: T4, Alpha-1A adrenergic receptor (Bos taurus, UniProt P18130); experiment: In vitro binding affinity towards alpha-1A adrenergic receptor of bovine clone in radioligand binding assay
T4 sequence (P18130 whole entry): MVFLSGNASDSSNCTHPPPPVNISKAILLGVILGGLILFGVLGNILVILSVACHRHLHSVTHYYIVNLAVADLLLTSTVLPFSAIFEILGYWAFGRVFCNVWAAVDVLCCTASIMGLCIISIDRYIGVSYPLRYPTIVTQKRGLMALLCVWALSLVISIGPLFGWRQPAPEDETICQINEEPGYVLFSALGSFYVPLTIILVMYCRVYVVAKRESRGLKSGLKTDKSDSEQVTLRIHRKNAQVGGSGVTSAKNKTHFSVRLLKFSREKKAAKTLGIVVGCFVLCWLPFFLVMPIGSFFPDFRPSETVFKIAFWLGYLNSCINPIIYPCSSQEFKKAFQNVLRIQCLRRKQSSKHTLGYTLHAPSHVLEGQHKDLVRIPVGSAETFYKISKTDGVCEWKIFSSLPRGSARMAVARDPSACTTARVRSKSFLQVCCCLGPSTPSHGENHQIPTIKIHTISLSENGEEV

[7] = target: Alpha adrenergic receptor 1A and 1B (Rattus norvegicus) (UniProt P15823+P43140); experiment: Selectivity is ratio of pKi (binding affinity) of alpha-1B receptor to that of alpha-1A receptor.; assay type: protein assay
Chain of Alpha adrenergic receptor 1A and 1B (Rattus norvegicus) (P15823 whole entry, looked up): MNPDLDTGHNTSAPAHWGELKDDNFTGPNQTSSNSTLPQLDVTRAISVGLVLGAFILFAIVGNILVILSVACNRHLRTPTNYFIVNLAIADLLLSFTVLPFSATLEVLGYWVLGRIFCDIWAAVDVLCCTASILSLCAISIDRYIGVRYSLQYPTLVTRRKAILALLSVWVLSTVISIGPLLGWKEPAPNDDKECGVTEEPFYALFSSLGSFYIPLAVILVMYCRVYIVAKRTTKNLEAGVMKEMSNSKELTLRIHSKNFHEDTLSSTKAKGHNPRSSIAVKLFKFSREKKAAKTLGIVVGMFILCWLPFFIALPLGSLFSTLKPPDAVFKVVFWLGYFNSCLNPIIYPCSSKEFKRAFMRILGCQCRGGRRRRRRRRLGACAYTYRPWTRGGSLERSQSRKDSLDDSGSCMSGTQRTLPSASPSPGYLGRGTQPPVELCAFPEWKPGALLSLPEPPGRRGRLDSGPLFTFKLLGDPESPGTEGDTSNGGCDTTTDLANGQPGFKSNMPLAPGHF
Chain of Alpha adrenergic receptor 1A and 1B (Rattus norvegicus) (P43140 whole entry, looked up): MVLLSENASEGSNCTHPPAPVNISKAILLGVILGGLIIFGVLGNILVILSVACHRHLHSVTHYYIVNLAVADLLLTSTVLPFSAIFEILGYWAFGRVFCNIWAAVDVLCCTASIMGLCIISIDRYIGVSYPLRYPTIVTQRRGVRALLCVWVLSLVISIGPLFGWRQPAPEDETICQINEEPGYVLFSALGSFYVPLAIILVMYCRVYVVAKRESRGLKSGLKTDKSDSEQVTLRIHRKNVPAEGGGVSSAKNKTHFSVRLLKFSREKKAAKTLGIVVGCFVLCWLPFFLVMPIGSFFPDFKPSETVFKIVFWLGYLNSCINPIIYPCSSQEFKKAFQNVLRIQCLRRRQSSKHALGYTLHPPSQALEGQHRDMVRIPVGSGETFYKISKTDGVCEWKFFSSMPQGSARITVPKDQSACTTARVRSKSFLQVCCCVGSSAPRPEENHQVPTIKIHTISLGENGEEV

[8] = target: Alpha adrenergic receptor 1A and 1D (Rattus norvegicus) (UniProt P23944+P43140); experiment: Selectivity is ratio of pKi (binding affinity) of Alpha-1D to that of alpha1A; assay type: protein assay
[9] = target: Alpha-1A adrenergic receptor (Oryctolagus cuniculus) (UniProt O02824); experiment: Functional agonism of the compounds to constrict tissue containing the alpha-1A adrenergic receptor in rabbit urethra; Inactive

Row | SMILES | Efficacy [1] [%] | ED delta20 (Canis familiaris [2]) | ED delta5 (Canis familiaris [3]) | Ki [4] [nM] | Ki [5] [nM] | Ki [6] [nM] | Selectivity [7] | Selectivity [8] | pD2 [9]
1 | Cn1cnc(C2CCCc3c(NS(C)(=O)=O)cccc32)c1 (stereo unspecified) | 40 | inactive | inactive |  |  |  |  |  | 
2 | O=S(=O)(Nc1cccc2c1CCCC2c1c[nH]cn1)c1ccc2ccccc2c1 (stereo unspecified) |  |  |  | 100 | 214 | 692 | 1 | 0.4 | inactive
3 | CS(=O)(=O)Nc1cccc2c1CCC=C2c1c[nH]cn1 |  | inactive | inactive |  |  |  |  |  | 
